The source of these data is ChEMBL document CHEMBL1132429, “Design and synthesis of lipophilic phosphoramidate d4T-MP prodrugs expressing high potency against HIV in cell culture: structural determinants for in vitro activity and QSAR” (J Med Chem, 1999).

Data set [1] deals with Human immunodeficiency virus 2. Briefly: Concentration required to protect CEM/0 cells against the cytopathicity of HIV-2 by 50%. The conditions noted are these: Human immunodeficiency virus 2, CCRF-CEM.
Data set [2] is described as follows: Partition coefficient (logD7.0). The following applies: octanol/water, pH 7. The format is physicochemical. The gist of the method: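 Compound (2 μmol) was dissolved in 1-octanol (10 mL) and read by UV at 265 nm. Equal volumes of this solution and pH 7.0 phosphate buffer were stirred 5 min at 25 °C, then allowed to separate for 5 min. Octanol-phase absorbance at 265 nm was divided by that of the original octanol solution. Each experiment was done at least in triplicate.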

Data set [3] deals with Human immunodeficiency virus 2. Nature of the data set: Concentration required to protect CEM/TK cells against the cytopathicity of HIV-2 by 50%. The conditions noted are these: Human immunodeficiency virus 2, CEM-TK(-).
For data set [4], the system named is Human immunodeficiency virus 1. Nature of the data set: Ratio CC50/EC50 for HIV-1 in CEM/0 cells. In kind it is functional.
Another data set concerns CCRF-CEM. Nature of the data set: Cytostatic concentration required to inhibit CEM/0 cells proliferation by 50%. The format is functional. The conditions noted are these: Homo sapiens.
Data set [5] relates to Human immunodeficiency virus 1. Briefly: Concentration required to protect CEM/0 cells against the cytopathicity of HIV-1 by 50%. The format is functional, organism-based. The following applies: Human immunodeficiency virus 1, CCRF-CEM. Summed up:
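CEM/0 or CEM/TK⁻ cells at 250,000 cells/mL were infected with HIV-1 (~20 CCID₅₀/mL) or HIV-2 (~100 CCID₅₀/mL). Cells were mixed with an equal volume of diluted compound and incubated 4 days at 37 °C, then scored for giant cell formation. EC₅₀ is the concentration (μM) giving 50% inhibition of HIV-induced cytopathicity. Values are the mean of 2–4 independent experiments.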

As for `COC(=O)C(C)NP(=O)(OC[C@@H]1C=C[C@H](n2cc(C)c(=O)[nH]c2=O)O1)Oc1ccccc1` (stereo partly specified), the EC50 in data set [1], in data set [3] and in data set [5] was 75 nM in each case. In addition, the logD in data set [2] worked out at 1.04. Moreover, the Selectivity index in data set [4] is above 1333. In the data set with CCRF-CEM, this molecule had a CC50 above 100000 nM.

On to `COC(=O)C(C)NP(=O)(OC[C@@H]1C=C[C@H](n2cc(C)c(=O)[nH]c2=O)O1)Oc1cccc(Cl)c1` (stereo partly specified), for which the EC50 was 57 nM in data set [1], 40 nM in data set [3] and 25 nM in data set [5]. This molecule also had a logD in data set [2] of 1.42. The Selectivity index in data set [4] is recorded as 1040. Moreover, in the data set with CCRF-CEM, the cytotoxic concentration (CC50) came out at 26000 nM.

As for `COC(=O)C(C)NP(=O)(OC[C@@H]1C=C[C@H](n2cc(C)c(=O)[nH]c2=O)O1)Oc1ccc(Cl)c(Cl)c1` (stereo partly specified), the results for the half-maximal effective concentration (EC50) in data set [1], in data set [3] and in data set [5] were 30 nM, 30 nM and 16 nM, respectively. This molecule also returned a logD in data set [2] of 2.15. For the same molecule, in data set [4], the Selectivity index came to 1313. In addition, the CC50 in the data set on CCRF-CEM is 21000 nM.

Turning to `COC(=O)C(C)NP(=O)(OC[C@@H]1C=C[C@H](n2cc(C)c(=O)[nH]c2=O)O1)Oc1ccc(OC)cc1` (stereo partly specified), the values for the EC50 in data set [1], in data set [3] and in data set [5] were 53 nM, 47 nM and 57 nM, respectively. Moreover, the logD in data set [2] is 1.09. Moreover, the Selectivity index in data set [4] was 614. Besides, the CC50 with CCRF-CEM came out at 35000 nM.

With `COC(=O)C(C)NP(=O)(OC[C@@H]1C=C[C@H](n2cc(C)c(=O)[nH]c2=O)O1)Oc1ccc([N+](=O)[O-])cc1` (stereo partly specified), the concentration giving a half-maximal response (EC50) in data set [1] was determined as 190 nM; in data set [3], 90 nM; in data set [5] it was 130 nM. Also, in data set [2], the pH-dependent lipophilicity (logD) was 0.9. For the same molecule, in data set [4], the Selectivity index was determined as 562. In the data set with CCRF-CEM, this molecule displayed a CC50 of 73000 nM.

On to `COC(=O)C(C)NP(=O)(OC[C@@H]1C=C[C@H](n2cc(C)c(=O)[nH]c2=O)O1)Oc1ccccc1Cl` (stereo partly specified), for which the EC50 in data set [1] was 29 nM; in data set [3] it was 65 nM; in data set [5] it was 18 nM. Moreover, the logD in data set [2] stood at 1.37. For the same molecule, in data set [4], the Selectivity index was determined as 2611. The molecule further registered a half-maximal cytotoxic concentration (CC50) in the data set with CCRF-CEM of 47000 nM.

`COC(=O)C(C)NP(=O)(OC[C@@H]1C=C[C@H](n2cc(C)c(=O)[nH]c2=O)O1)Oc1ccc(C#N)cc1` (stereo partly specified): the EC50 in data set [1] was 130 nM; in data set [3], 90 nM; in data set [5], 150 nM. This molecule also returned a log distribution coefficient (logD) in data set [2] of 0.91. For the same molecule, the Selectivity index in data set [4] was 400. Half-maximal cytotoxicity in the data set on CCRF-CEM (CC50) was put at 60000 nM.

Regarding `COC(=O)C(C)NP(=O)(OC[C@@H]1C=C[C@H](n2cc(C)c(=O)[nH]c2=O)O1)Oc1ccc(Br)cc1` (stereo partly specified) [STAMPIDINE], the results for the EC50 in data set [1], in data set [3] and in data set [5] were 16 nM, 18 nM and 9 nM, respectively. Further, the logD in data set [2] came out at 1.6. The Selectivity index in data set [4] stood at 1889. The molecule also displayed a CC50 in the data set on CCRF-CEM of 17000 nM.

Consider `COC(=O)C(C)NP(=O)(OC[C@@H]1C=C[C@H](n2cc(C)c(=O)[nH]c2=O)O1)Oc1ccc(F)cc1` (stereo partly specified), for which the 50% effective concentration (EC50) in data set [1] was determined as 60 nM; in data set [3], 22 nM; in data set [5], 53 nM. The molecule also registered a logD in data set [2] of 1.1. The Selectivity index in data set [4] is reported as 490. The CC50 with CCRF-CEM worked out at 26000 nM.

Regarding `COC(=O)C(C)NP(=O)(OC[C@@H]1C=C[C@H](n2cc(C)c(=O)[nH]c2=O)O1)Oc1cccc(F)c1` (stereo partly specified), the values for the 50% effective concentration (EC50) in data set [1], in data set [3] and in data set [5] were 35 nM, 65 nM and 18 nM, respectively. The molecule also returned a logD in data set [2] of 1.08. Besides, the Selectivity index in data set [4] is reported as 1667. In the data set with CCRF-CEM, this molecule returned a CC50 of 30000 nM.

As to `COC(=O)C(C)NP(=O)(OC[C@@H]1C=C[C@H](n2cc(C)c(=O)[nH]c2=O)O1)Oc1ccc(C)cc1` (stereo partly specified), the EC50 in data set [1] was 50 nM; in data set [3], 25 nM; in data set [5] it was 40 nM. Besides, the pH-dependent lipophilicity (logD) in data set [2] came out at 1.19. Besides, the Selectivity index in data set [4] was 850. Besides, the CC50 in the data set on CCRF-CEM was determined as 34000 nM.

As for `COC(=O)C(C)NP(=O)(OC[C@@H]1C=C[C@H](n2cc(C)c(=O)[nH]c2=O)O1)Oc1cccc(C(C)=O)c1` (stereo partly specified), the half-maximal effective concentration (EC50) was determined as 90 nM in data set [1], 45 nM in data set [3] and 80 nM in data set [5]. Moreover, the logD in data set [2] was 0.92. Further, in data set [4], the Selectivity index amounted to 625. The molecule also gave a 50% cytotoxic concentration (CC50) in the data set with CCRF-CEM of 50000 nM.

With `COC(=O)C(C)NP(=O)(OC[C@@H]1C=C[C@H](n2cc(C)c(=O)[nH]c2=O)O1)Oc1cccc(I)c1` (stereo partly specified), the EC50 in data set [1] was 7 nM; in data set [3] it was 16 nM; in data set [5], 8 nM. Besides, the pH-dependent lipophilicity (logD) in data set [2] was determined as 1.78. Besides, in data set [4], the Selectivity index is listed as 3125. The same molecule returned a cytotoxic concentration (CC50) with CCRF-CEM of 25000 nM.

For the molecule `COC(=O)C(C)NP(=O)(OC[C@@H]1C=C[C@H](n2cc(C)c(=O)[nH]c2=O)O1)Oc1cccc(C(F)(F)F)c1` (stereo partly specified), the figures for the EC50 in data set [1], in data set [3] and in data set [5] were 13 nM, 5.4 nM and 13 nM, respectively. In addition, in data set [2], the logD amounted to 1.57. Besides, the Selectivity index in data set [4] is on record as 1077. In addition, the half-maximal cytotoxic concentration (CC50) in the data set with CCRF-CEM turned out to be 14000 nM.

As to `COC(=O)C(C)NP(=O)(OC[C@@H]1C=C[C@H](n2cc(C)c(=O)[nH]c2=O)O1)Oc1cccc(Br)c1` (stereo partly specified), the EC50 was found to be 16 nM in data set [1], 14 nM in data set [3] and 15 nM in data set [5]. In data set [2], this molecule had a logD of 1.64. For the same molecule, the Selectivity index in data set [4] was found to be 867. Moreover, the CC50 in the data set with CCRF-CEM is 13000 nM.

Take `Cc1cn([C@H]2C=C[C@@H](CO)O2)c(=O)[nH]c1=O` [STAVUDINE]: the values for the concentration giving a half-maximal response (EC50) in data set [1], in data set [3] and in data set [5] were 770 nM, 33000 nM and 651 nM, respectively. Further, the logD in data set [2] is -0.59. Also, in data set [4], the Selectivity index worked out at 267.

As for `COC(=O)C(C)NP(=O)(OC[C@@H]1C=C[C@H](n2cc(C)c(=O)[nH]c2=O)O1)Oc1ccc(OC(F)(F)F)cc1` (stereo partly specified), the values for the half-maximal effective concentration (EC50) in data set [1], in data set [3] and in data set [5] were 30 nM, 30 nM and 14 nM, respectively. This molecule gave a logD in data set [2] of 1.86. For the same molecule, the Selectivity index in data set [4] worked out at 2429. Moreover, the CC50 in the data set with CCRF-CEM was determined as 34000 nM.

For `COC(=O)C(C)NP(=O)(OC[C@@H]1C=C[C@H](n2cc(C)c(=O)[nH]c2=O)O1)Oc1ccc(I)cc1` (stereo partly specified), the results for the EC50 in data set [1], in data set [3] and in data set [5] were 15 nM, 29 nM and 13 nM, respectively. The same molecule showed a logD in data set [2] of 1.93. Moreover, the Selectivity index in data set [4] is on record as 1154. Besides, in the data set with CCRF-CEM, the CC50 stood at 15000 nM.

Regarding `COC(=O)c1ccc(OP(=O)(NC(C)C(=O)OC)OC[C@@H]2C=C[C@H](n3cc(C)c(=O)[nH]c3=O)O2)cc1` (stereo partly specified), the EC50 in data set [1] turned out to be 22 nM; in data set [3], 25 nM; in data set [5], 25 nM. In data set [2], this molecule gave a logD of 1.01. For the same molecule, the Selectivity index in data set [4] is recorded as 1240. For the same molecule, the midpoint of cytotoxicity with CCRF-CEM, the CC50, lay at 31000 nM.

Consider `COC(=O)C(C)NP(=O)(OC[C@@H]1C=C[C@H](n2cc(C)c(=O)[nH]c2=O)O1)Oc1ccc(C(F)(F)F)cc1` (stereo partly specified), for which the 50% effective concentration (EC50) in data set [1] amounted to 10 nM; in data set [3] it was 18 nM; in data set [5] it was 10 nM. For the same molecule, the logD in data set [2] came to 1.77. The Selectivity index in data set [4] is 1300. Also, in the data set on CCRF-CEM, the CC50 worked out at 13000 nM.

On to `COC(=O)C(C)NP(=O)(OC[C@@H]1C=C[C@H](n2cc(C)c(=O)[nH]c2=O)O1)Oc1ccc(Cl)cc1` (stereo partly specified), for which the results for the EC50 in data set [1], in data set [3] and in data set [5] were 7 nM, 6 nM and 5 nM, respectively. The molecule also showed a logD in data set [2] of 1.43. In addition, the Selectivity index in data set [4] was 2200. In the data set on CCRF-CEM, this molecule displayed a 50% cytotoxic concentration (CC50) of 11000 nM.

Regarding `COC(=O)C(C)NP(=O)(OC[C@@H]1C=C[C@H](n2cc(C)c(=O)[nH]c2=O)O1)Oc1ccc(C(C)=O)cc1` (stereo partly specified), the results for the EC50 in data set [1], in data set [3] and in data set [5] were 100 nM, 50 nM and 110 nM, respectively. Also, the logD in data set [2] was determined as 0.9. Moreover, the Selectivity index in data set [4] is reported as 363. In the data set with CCRF-CEM, this molecule yielded a 50% cytotoxic concentration (CC50) of 40000 nM.
